Measurements taken from ChEMBL document CHEMBL1153726, “Synthesis and anticancer activity of sclerophytin-inspired hydroisobenzofurans” (Bioorg Med Chem Lett, 2009).

Key:
Type in all cases: functional
SNB-75 [1] = test: Growth inhibition of human SNB75 cells at 1 nM after 96 hrs by MTT assay; parameters: scale not given: the % may be the effect or the level left
HOP-62 [2] = test: Growth inhibition of human HOP62 cells at 1 nM after 96 hrs by MTT assay; parameters: scale not given: the % may be the effect or the level left
A549 = test: Growth inhibition of human A549 cells at 1 nM after 96 hrs by MTT assay; parameters: scale not given: the % may be the effect or the level left
[3] = Growth inhibition of human Hs 578T cells at 10 uM after 96 hrs by MTT assay; parameters: scale not given: the % may be the effect or the level left
LOX IMVI = test: Growth inhibition of human LOXIMVI cells at 10 uM after 96 hrs by MTT assay; parameters: scale not given: the % may be the effect or the level left
SNB-75 [4] = test: Growth inhibition of human SNB75 cells at 10 uM after 96 hrs by MTT assay; parameters: scale not given: the % may be the effect or the level left
HT-29 [5] = test: Growth inhibition of human HT-29 cells at 10 uM after 96 hrs by MTT assay; parameters: scale not given: the % may be the effect or the level left
HCT-116 = test: Growth inhibition of human HCT116 cells at 10 uM after 96 hrs by MTT assay; parameters: scale not given: the % may be the effect or the level left
COLO 205 = test: Growth inhibition of human COLO205 cells at 10 uM after 96 hrs by MTT assay; parameters: scale not given: the % may be the effect or the level left
NCI-H522 = test: Growth inhibition of human NCI-H522 cells at 10 uM after 96 hrs by MTT assay; parameters: scale not given: the % may be the effect or the level left
HT-29 [6] = test: Growth inhibition of human HT-29 cells at 10 nM after 96 hrs by MTT assay; parameters: scale not given: the % may be the effect or the level left
CAKI-1 = test: Growth inhibition of human Caki1 cells at 1 nM after 96 hrs by MTT assay; parameters: scale not given: the % may be the effect or the level left
SF-539 [7] = test: Growth inhibition of human SF539 cells after 96 hrs by MTT assay; conditions: SF-539, 96 h
Outline: (§1)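 Tested in the NCI 60-cell-line panel in five-dose format; GI50 and LC50 values reported for each cell line.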

IGROV-1 = test: Growth inhibition of human IGROV1 cells after 96 hrs by MTT assay; conditions: IGROV-1, 96 h
Outline: (§2)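 Run in the NCI 60 human tumour cell line panel as a five-dose assay. GI50 and LC50 were reported for each cell line.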

SK-OV-3 [8] = test: Growth inhibition of human SKOV3 cells after 96 hrs by MTT assay; conditions: SK-OV-3, 96 h; outline: as §1
RXF 393 = test: Growth inhibition of human RXF393 cells after 96 hrs by MTT assay; conditions: RXF 393, 96 h; outline: as §1
TK-10 = test: Growth inhibition of human TK10 cells after 96 hrs by MTT assay; conditions: TK-10, 96 h; outline: as §1
HOP-92 = test: Growth inhibition of human HOP92 cells after 96 hrs by MTT assay; conditions: HOP-92, 96 h; outline: as §2
HOP-62 [9] = test: Growth inhibition of human HOP62 cells after 96 hrs by MTT assay; conditions: HOP-62, 96 h; outline: as §2
HL-60(TB) = test: Growth inhibition of human HL-60(TB) cells after 96 hrs by MTT assay; conditions: HL-60, 96 h
BT-549 = test: Growth inhibition of human BT549 cells at 1 uM after 96 hrs by MTT assay; parameters: scale not given: the % may be the effect or the level left
SN12C = test: Growth inhibition of human SN12C cells at 1 uM after 96 hrs by MTT assay; parameters: scale not given: the % may be the effect or the level left
SK-OV-3 [10] = test: Growth inhibition of human SKOV3 cells at 1 uM after 96 hrs by MTT assay; parameters: scale not given: the % may be the effect or the level left
OVCAR-8 [11] = test: Growth inhibition of human OVCAR8 cells at 1 uM after 96 hrs by MTT assay; parameters: scale not given: the % may be the effect or the level left
OVCAR-4 = test: Growth inhibition of human OVCAR4 cells at 1 uM after 96 hrs by MTT assay; parameters: scale not given: the % may be the effect or the level left
MCF7 = test: Growth inhibition of human MCF7 cells at 100 nM after 96 hrs by MTT assay; parameters: scale not given: the % may be the effect or the level left
OVCAR-8 [12] = test: Growth inhibition of human OVCAR8 cells at 100 nM after 96 hrs by MTT assay; parameters: scale not given: the % may be the effect or the level left
SK-MEL-5 = test: Growth inhibition of human SK-MEL-5 cells at 100 nM after 96 hrs by MTT assay; parameters: scale not given: the % may be the effect or the level left
SK-MEL-2 = test: Growth inhibition of human SK-MEL-2 cells at 100 nM after 96 hrs by MTT assay; parameters: scale not given: the % may be the effect or the level left
MDA-MB-435 [13] = test: Growth inhibition of human MDA-MB-435 cells at 100 nM after 96 hrs by MTT assay; parameters: scale not given: the % may be the effect or the level left
U-251 = test: Growth inhibition of human U251 cells at 100 nM after 96 hrs by MTT assay; parameters: scale not given: the % may be the effect or the level left
SF-539 [14] = test: Growth inhibition of human SF539 cells at 100 nM after 96 hrs by MTT assay; parameters: scale not given: the % may be the effect or the level left
SF-268 [15] = test: Growth inhibition of human SF268 cells at 100 nM after 96 hrs by MTT assay; parameters: scale not given: the % may be the effect or the level left
[16] = Growth inhibition of human Hs 578T cells at 10 nM after 96 hrs by MTT assay; parameters: scale not given: the % may be the effect or the level left
ACHN = test: Growth inhibition of human ACHN cells at 10 nM after 96 hrs by MTT assay; parameters: scale not given: the % may be the effect or the level left
MDA-MB-435 [17] = test: Growth inhibition of human MDA-MB-435 cells at 10 nM after 96 hrs by MTT assay; parameters: scale not given: the % may be the effect or the level left
SF-295 = test: Growth inhibition of human SF295 cells at 1 uM after 96 hrs by MTT assay; parameters: scale not given: the % may be the effect or the level left
SF-268 [18] = test: Growth inhibition of human SF268 cells at 1 uM after 96 hrs by MTT assay; parameters: scale not given: the % may be the effect or the level left
KM12 = test: Growth inhibition of human KM12 cells at 1 uM after 96 hrs by MTT assay; parameters: scale not given: the % may be the effect or the level left
[19] = read-out: LC50 (the source's name)
[20] = read-out: Log10GI50 (converted)
[21] = read-out: Log10LC50 (converted)

`C=C(C)[C@H]1CC=C(C)C2=CO[C@@H](c3ccccc3F)[C@@H]21` showed an Activity (SNB-75 [1]) of 85%, an Activity (HOP-62 [2]) of 95% and an Activity (A549) of 93%. For the same compound, the Activity [3] was 95.86%, the Activity (LOX IMVI) was 89.75% and the Activity (SNB-75 [4]) was 80.72%. For the same compound, the Activity (HT-29 [5]) was 89.53%, the Activity (HCT-116) was 71.81% and the Activity (COLO 205) was 101.29%. It also gave an Activity (NCI-H522) of 58.36%, an Activity (HT-29 [6]) of 92% and an Activity (CAKI-1) of 96%. It also gave a GI50 (SF-539 [7]; read-out: GI50) of 6.82 µM, a CC50 (SF-539 [7]; [19]) of 44.8 µM and a GI50 (SF-539 [7]; [20]) of 6.76 µM. It also gave a CC50 (SF-539 [7]; [21]) of 44.7 µM, a TGI (SF-539 [7]; read-out: Log10TGI (converted)) of 20 µM and a TGI (SF-539 [7]; read-out: TGI) of 20 µM. The GI50 (IGROV-1; read-out: GI50) was 11.3 µM, the CC50 (IGROV-1; [19]) was > 100 µM and the GI50 (IGROV-1; [20]) was 11.2 µM. For the same compound, the CC50 (IGROV-1; [21]) was > 100 µM, the TGI (IGROV-1; read-out: Log10TGI (converted)) was 34.7 µM and the TGI (IGROV-1; read-out: TGI) was 34.6 µM. For the same compound, the GI50 (SK-OV-3 [8]; read-out: GI50) was 12.3 µM, the CC50 (SK-OV-3 [8]; [19]) was > 100 µM and the GI50 (SK-OV-3 [8]; [20]) was 12.3 µM. The CC50 (SK-OV-3 [8]; [21]) was > 100 µM, the TGI (SK-OV-3 [8]; read-out: Log10TGI (converted)) was 38.9 µM and the TGI (SK-OV-3 [8]; read-out: TGI) was 39.3 µM. For the same compound, the GI50 (RXF 393; read-out: GI50) was 7 µM, the CC50 (RXF 393; [19]) was 64.7 µM and the GI50 (RXF 393; [20]) was 6.92 µM. For the same compound, the CC50 (RXF 393; [21]) was 64.6 µM, the TGI (RXF 393; read-out: Log10TGI (converted)) was 24 µM and the TGI (RXF 393; read-out: TGI) was 23.9 µM. It also gave a GI50 (TK-10; read-out: GI50) of 8.93 µM, a CC50 (TK-10; [19]) of 88.9 µM and a GI50 (TK-10; [20]) of 8.91 µM. It also gave a CC50 (TK-10; [21]) of 89.1 µM, a TGI (TK-10; read-out: Log10TGI (converted)) of 28.8 µM and a TGI (TK-10; read-out: TGI) of 29.1 µM. It also gave a GI50 (HOP-92; read-out: GI50) of 0.552 µM, a CC50 (HOP-92; [19]) of 26.8 µM and a GI50 (HOP-92; [20]) of 0.55 µM. For the same compound, the CC50 (HOP-92; [21]) was 26.9 µM, the TGI (HOP-92; read-out: Log10TGI (converted)) was 5.75 µM and the TGI (HOP-92; read-out: TGI) was 5.76 µM. It also gave a GI50 (HOP-62 [9]; read-out: GI50) of 10.1 µM, a CC50 (HOP-62 [9]; [19]) of 46.8 µM and a GI50 (HOP-62 [9]; [20]) of 10.2 µM. For the same compound, the CC50 (HOP-62 [9]; [21]) was 46.8 µM, the TGI (HOP-62 [9]; read-out: Log10TGI (converted)) was 21.9 µM and the TGI (HOP-62 [9]; read-out: TGI) was 21.8 µM. It also gave a GI50 (HL-60(TB); read-out: GI50) of 2.08 µM, a CC50 (HL-60(TB); [19]) of 35.5 µM and a GI50 (HL-60(TB); [20]) of 2.09 µM. The CC50 (HL-60(TB); [21]) was 35.5 µM, the TGI (HL-60(TB); read-out: Log10TGI (converted)) was 5.01 µM and the TGI (HL-60(TB); read-out: TGI) was 4.97 µM. For the same compound, the Activity (BT-549) was -6%, the Activity (SN12C) was 44% and the Activity (SK-OV-3 [10]) was 59%. It also gave an Activity (OVCAR-8 [11]) of 59%, an Activity (OVCAR-4) of 33% and an Activity (MCF7) of 83%. It also gave an Activity (OVCAR-8 [12]) of 93%, an Activity (SK-MEL-5) of 69% and an Activity (SK-MEL-2) of 76%. For the same compound, the Activity (MDA-MB-435 [13]) was 84%, the Activity (U-251) was 80% and the Activity (SF-539 [14]) was 84%. The Activity (SF-268 [15]) was 87%, the Activity [16] was 83% and the Activity (ACHN) was 96%. The Activity (MDA-MB-435 [17]) was 83%, the Activity (SF-295) was 30% and the Activity (SF-268 [18]) was 43%. For the same compound, the Activity (KM12) was 24%.
